TPT1 inh = inhibitors of Candida albicans tRNA 2'-phosphotransferase TPT1 | recombinant caTPT1, FP RNA substrate dephosphorylation | inhibition, % at 5 µM | 0.81% of 300,000 active | AID 1962;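 active = inhibition above the mean of all tested compounds plus 3 SD, set per screening campaign, cut at about 24% in these data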;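 note: plate controls were DMSO alone for no effect and ferristatin control at 100 nM for full effect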
HNF4A DNA FP = change in binding of human HNF4 alpha to DNA; P41235; HNF4a-FITC DNA binding, fluorescence polarization, 1 h; activity change, % at 10 µM; 0.3% of 360,000 active; AID 1224865; in the data active = activity change above about 30%, passing the limit was not always enough
NR1D1 modulator = Rev-erb alpha (human) modulation | P20393 | Rev-erbα–FITC-DNA binding, fluorescence polarization, 90 min | activity, % at 10 µM | 0.79% of 370,000 active;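 active = activity above about 14%, limit read from the data; passing the limit was not always enough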;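 note: 0% = DMSO wells with 35 nM protein and 100% = DMSO wells with 750 nM protein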
CSN inh = CSN deneddylation inhibition | Purified CSN, SCF-Nedd8-OG deneddylation, fluorescence polarization | inhibition, % at 12.5 µM | 0.38% of 360,000 active | Q92905;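 active = pattern-corrected inhibition above about 35%, with an unprinted fluorescence ratio check between 0.5 and 1.5, limit read from the data, passing the limit was not always enough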;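 note: 0% = enzyme with substrate and 100% = substrate without enzyme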
Target sequence (Q92905 whole entry, looked up, one chain of several): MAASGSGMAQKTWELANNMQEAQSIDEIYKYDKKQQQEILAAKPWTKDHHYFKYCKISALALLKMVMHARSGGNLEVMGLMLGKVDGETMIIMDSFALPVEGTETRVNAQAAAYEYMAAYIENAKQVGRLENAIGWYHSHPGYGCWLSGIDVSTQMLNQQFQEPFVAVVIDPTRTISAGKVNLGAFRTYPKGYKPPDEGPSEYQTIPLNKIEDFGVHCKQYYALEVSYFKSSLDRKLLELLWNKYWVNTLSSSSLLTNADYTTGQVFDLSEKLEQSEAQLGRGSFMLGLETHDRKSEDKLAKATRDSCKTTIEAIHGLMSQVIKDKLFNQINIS
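test system = HEK293T-derived human Csn5 enzyme | amount = 0.24 nM Csn5 enzyme, final concentration | medium = Tris/NaCl/DTT buffer, pH 7.5 | schedule = 90 min reaction at room temperature | signal = FP | evaluation = inhibition of Csn5 cleavage, % | compound dosing = single dose of 12.5 µM compound with 0.25% DMSO | probe or stimulus = 10 nM SCFSkp2-Nedd8OG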
Rev-erbA confirm = confirmation of modulators of human Rev-erb alpha DNA binding; shares compounds with NR1D1 modulator; Rev-erb alpha FITC-DNA binding, fluorescence polarization, 90 min; activation, % at 25 µM; 61% of 3,000 active;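 active = activation at or above a set limit, or at least 3 SD above the negative control mean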;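 note: 0% = 35 nM protein with DMSO and 100% = 750 nM protein high control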
RORg DNA counter = affects RORgamma DNA binding in a Rev-erb alpha counter-screen; purified RORgamma protein-FITC-DNA binding, fluorescence polarization; AID 1259320; 8% of 910 active; IC50, µM; shares compounds with NR1D1 modulator;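 active = Compounds whose fitted half-maximal concentration for disrupting protein-DNA binding is below 10 micromolar; the record names Rev-erb in its text, so the target is in doubt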
* marks the source's active call; other numbers are inactive results; i = inactive; . = no result given. Only some compounds are listed: those with a hit (about 1.7% of all), similar ones and a draw of the others.

SMILES	TPT1 inh	HNF4A DNA FP	NR1D1 modulator	CSN inh	Rev-erbA confirm	others
CCOC(=O)c1c(NC2=NS(=O)(=O)c3ccccc32)sc2c1CCC(C)C2 (centres undefined)	0.6	4.3	41.4*	-19.8	14.1
COc1ccc(C(=O)Nc2ccc3oc(-c4cccc(F)c4)nc3c2)cc1OC	-3.6	4.6	7.4	6.4	.
CCCn1c(=S)[nH]c2cc(C(=O)N3CCc4ccccc4C3)ccc2c1=O	1.1	1.8	0.6	5.0	.
Cc1cccc(NC(=O)CN(C)C(=O)c2ccc(N3CCCCCC3)c([N+](=O)[O-])c2)c1C	.	-2.4	17.2*	-4.5	-4.5
CC(C)(C)c1ccc(S(=O)(=O)N2CCCC(C(=O)N3CCN(Cc4ccccc4)CC3)C2)cc1 (centres undefined)	.	.	-0.6	.	.
Cn1nc2c3ccccc3n(Cc3ccccc3)c2nc1=S	-0.1	-0.6	30.4*	3.6	23.4*
CC12C=CC3(O1)C(C(=O)N(c1cccnc1)C3C(=O)NC1CCCCC1)C2C(=O)Nc1ccccc1 (centres undefined)	0.4	5.0	-6.2	1.3	.
Cc1ccc(N=Cc2c(O)c3ccccc3n(C)c2=O)cc1	.	-3.4	-6.0	-3.3	.
CCOC(=O)Nc1ccc2c(COC(=O)CNS(=O)(=O)c3cccc(Br)c3)cc(=O)oc2c1	5.2	3.9	75.7*	-4.3	43.1*
COc1cccc(/C=C2\CC3(OC(=O)C4CCCC4)CCCN2C3)c1 (centres undefined)	.	.	3.2	.	.
CCOC(=O)CSc1nc2cc(C)ccc2cc1C#N	2.0	3.5	3.2	1.4	.
COCCn1c(=NC(=O)c2ccc(S(=O)(=O)N3CCc4ccccc4C3)cc2)sc2cc(OC)ccc21	2.4	-1.9	53.9*	2.6	18.9*
COc1cccc(-c2c(C#N)c(SC)nc3cc(C)nn23)c1	-3.7	3.4	38.9*	0.0	17.8
Cc1c(OCC(=O)Nc2cccnc2)ccc2c3c(c(=O)oc12)CCC3	-1.8	0.1	4.5	2.9	.
CCOC(=O)c1c(NC2=NS(=O)(=O)c3ccccc32)sc2c1CCCCC2	-0.8	1.0	0.5	-5.7	.
COc1ccc2[nH]c3c(=O)n(Cc4ccc(C(=O)N5CCCCCC5)cc4)c(=S)[nH]c3c2c1	1.6	-2.1	40.8*	12.3	28.7*
O=C(CCc1ccccc1)N[C@H]1[C@H](OCc2ccccc2)CCC[C@@]12C(=O)N(Cc1ccccc1)c1ccc(-c3ccccn3)cc12	.	.	6.8	.	.
COc1ccccc1-c1nnc(Nc2nc3c(OC)cccc3s2)o1	4.6	-5.0	47.0*	0.9	78.0*
COc1ccc(OC)c(Nc2ncnc3ccccc23)c1	-0.5	-1.3	-2.4	0.4	.
COc1cccc2sc3cc(C#Cc4ccccn4)ccc3c(=O)c12	.	-4.1	-8.1	1.4	.
Cc1cccc(-c2nnc3sc(-c4ccccc4)nn23)c1	-2.7	-1.8	82.3*	-2.1	135.4*
Cc1ccc(NC(=O)N2CCC(N(C)CCC(C)C)CC2)cc1F	.	.	-4.5	.	.
O=C(Nc1nc(-c2ccccc2)c(C(=O)c2ccccc2)s1)c1ccc(S(=O)(=O)N2CCCCC2)cc1	-2.5	-2.6	23.0*	-3.0	84.9*	RORg DNA counter=i
Oc1c(C2=NCCNC(C(F)(F)F)=C2)ccc2ccccc12	.	-0.8	17.9*	-8.8	7.3
O=C(Nc1ccccc1-c1nnn(CC(=O)N2CCOCC2)n1)c1ccccc1F	1.1	1.0	-2.1	3.0	.
SMILES	TPT1 inh	HNF4A DNA FP	NR1D1 modulator	CSN inh	Rev-erbA confirm	others
CCN1/C(=C/C=C/c2oc3ccc(-c4ccccc4)cc3[n+]2CC)Oc2ccc(-c3ccccc3)cc21	-10.7	-97.8	139.4*	-103.8	134.7*	RORg DNA counter=i
O=C1c2cccc3c(O)ccc(c23)C(=O)N1Cc1ccco1	.	-99.0	36.3*	-72.8	37.5*	RORg DNA counter=>40
Cc1c(C)c(C)c(S(=O)(=O)N2CCSCC2)c(C)c1C	-1.2	-0.8	10.7	-1.9	.
O=C(CCn1c(=O)c2cccn2c2cccnc21)NCc1cccc(Cl)c1	-0.3	-1.8	63.6*	2.5	64.3*	RORg DNA counter=4.27*
COc1ccc(-c2cc3c(=O)n(CC(=O)NCCCc4ccccc4)ncn3n2)cc1	-0.8	0.1	9.4	0.0	.
COC(=O)c1cc2c(c3c4ccccc4n(S(=O)(=O)c4ccccc4)c13)C(=O)N(Cc1ccco1)C2	.	.	5.7	.	.
CCc1ccc(-c2cc(C)no2)cc1S(=O)(=O)N1CCN(c2ccc(C(C)=O)cc2)CC1	0.5	-2.3	27.5*	-3.0	17.5*
C=CCN=C1NC(c2ccccc2)C(C(=O)OC)=C(C)N1C (centres undefined)	.	.	-1.1	.	.

From PubChem
